Measurements as given in ChEMBL document CHEMBL3860103, “Antibacterial and Antibiofilm Activity of Cationic Small Molecules with Spatial Positioning of Hydrophobicity: An in Vitro and in Vivo Evaluation” (J Med Chem, 2016).
The source made the active and inactive calls. The calls are words filed in the database; no cut-off is given here.

Legend:
[1] = test system: Staphylococcus aureus; test: Induction of biofilm disruption in Staphylococcus aureus assessed as reduction in log bacterial burden at 32 ug/ml after 24 hrs by confocal laser-scanning microscopy; format: functional
Summary of the method: (§1)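 Established coverslip biofilms (S. aureus 24 h in nutrient medium + 1% glucose + 1% NaCl; E. coli 72 h in M9 + 0.5% glycerol + 0.02% casamino acid; 37 °C) washed, then exposed to 32 µg/mL for 24 h at 37 °C. Matrix dissolved with trypsin-EDTA, serially diluted, plated on nutrient agar; viability as log10 CFU/mL versus media-only control.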

[2] = test system: Staphylococcus aureus; test: (§2) Antibacterial activity against Staphylococcus aureus infected in BALB/c mouse model of superficial skin infection and biofilm formation assessed as reduction in bacterial load in skin at 40 mg/kg applied topically once daily for 4 days and measured 18 hrs after last dose relative to un-treated control; format: functional; set-up: scale not given: the % may be the effect or the level left
Summary of the method: (§3)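 Female BALB/c mice (6–8 weeks, 18–22 g) made neutropenic with cyclophosphamide i.p. (150 mg/kg, then 100 mg/kg 3 days later), anesthetized, backs shaved, wounded and infected with MRSA ATCC 33591. After 24 h biofilm formation, 40 mg/kg applied topically to wound once daily for 4 days (n = 5/group; untreated control). Skin collected 18 h after last dose for CFU/g; portions formalin-fixed for SEM.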

[3] = Induction of hemolysis in human RBC incubated for 1 hr; format: cell-based, Erythrocyte; conditions: red blood cells
Summary of the method: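 Washed human RBCs from heparinized blood, 5 vol% in PBS, mixed 3:1 with serially diluted compounds; 1 h at 37 °C. Centrifuged; supernatant A540 read. Hemolysis % = (A−A0)/(Atotal−A0)×100, with water as 0% and 0.1 vol% Triton X-100 as full lysis.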

[4] = Induction of membrane hydration changes in Laurdan dye containing DPPG:DPPE (88:12) liposomes assessed as reduction in general polarization at 25 to 100 ug/ml by luminescence spectrometry; format: physicochemical
Summary of the method: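 Liposomes of 0.5 mM DPPG:DPPE (88:12) or 0.5 mM DPPC with Laurdan (lipid:dye 100:1), hydrated in PBS pH 7.4, 10 freeze–thaw cycles, sonicated 15 min at 70 °C. Compounds added in PBS (lipid:compound 7.4:1), tested at 25, 50, 100 µg/mL; emission at 440 and 490 nm (ex 350 nm), 37 °C. GP = (I440−I490)/(I440+I490).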

[5] = Toxicity in topically dosed mouse by OECD425 guidelines based method; format: organism-based; conditions: in vivo, topical or ocular
[6] = Toxicity in HEK293 cells assessed as cell density level at 16 ug/ml incubated for 24 hrs by calcein AM and propidium iodide dye based fluorescence microscopy; conditions: human, hek293, 24 h
Summary of the method: (§4)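 HEK 293 cells seeded ~10^4 cells/well, treated with compounds for 24 h (16, 32 or 64 µg/mL); 0.1% Triton X positive, untreated negative control. Stained with calcein AM (2 µM) and PI (4.5 µM) 15 min at 37 °C, 5% CO2; imaged by fluorescence microscopy, 20X objective.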

[7] = test system: Staphylococcus aureus; test: Antibacterial activity against Staphylococcus aureus infected in BALB/c mouse model of superficial skin infection and biofilm formation assessed as reduction in bacterial load in skin at 40 mg/kg applied topically once daily for 4 days and measured 18 hrs after last dose; format: functional; summary of the method: as §3
[8] = test system: Staphylococcus aureus; test: Antibacterial activity against methicillin-resistant Staphylococcus aureus incubated for 24 hrs; format: functional
Summary of the method: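 MRSA (ATCC 33591) from a 6 h culture (~10^9 CFU/mL), diluted to ~10^5 CFU/mL in medium. Compounds in water, 2-fold serial dilutions, combined with the bacteria at 1:3 by volume and incubated 24 h at 37 °C. OD600 read. MIC is the lowest concentration whose OD matches the media-only control. Triplicate wells; experiments repeated at least twice.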

[9] = test system: Mus musculus; test: Toxicity in topically dosed mouse assessed as induction of abnormal skin reaction at 200 mg/kg by OECD425 guidelines based method; format: organism-based; conditions: in vivo, topical_or_ocular
[10] = test system: Staphylococcus aureus; test: Induction of biofilm disruption in Staphylococcus aureus assessed as mature biofilm thickness at 32 ug/ml after 24 hrs by SYTO 9 dye based confocal laser-scanning microscopy (reference value: 14 to 18 um); format: functional
Summary of the method: (§5)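 Biofilms grown on glass coverslips from ~10^5 CFU/mL: S. aureus in nutrient medium + 1% glucose + 1% NaCl, 24 h; E. coli in M9 + 0.5% glycerol + 0.02% casamino acid, 72 h; stationary, 37 °C. After PBS wash, treated 24 h at 37 °C with 32 µg/mL in the same medium; media-only control. Stained with SYTO 9 (5 µM), imaged by confocal microscopy.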

[11] = test system: Mus musculus; test: Toxicity in topically dosed mouse assessed as induction of inflammation at 200 mg/kg by OECD425 guidelines based method; format: organism-based; conditions: in vivo, topical_or_ocular
[12] = test system: Staphylococcus aureus; test: Induction of membrane permeabilization in Staphylococcus aureus at 32 ug/ml after 0 to 20 mins by propidium iodide dye based assay; format: functional
Summary of the method: (§6)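 Membrane permeabilization of S. aureus or E. coli followed as increase in propidium iodide fluorescence after adding compounds at 32 µg/mL.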

[13] = test system: Escherichia coli; test: Induction of biofilm disruption in Escherichia coli assessed as reduction in log bacterial burden at 32 ug/ml after 72 hrs by confocal laser-scanning microscopy; format: functional; conditions: in the assay text read “after 24 hrs” for “after 72 hrs”; summary of the method: as §1
[14] = Selectivity index, ratio of HC50 for induction of hemolysis in human RBC to MIC for Staphylococcus aureus
[15] = test system: Staphylococcus aureus; test: Antibacterial activity against Staphylococcus aureus incubated for 24 hrs; format: functional
Summary of the method: (§7)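 Broth microdilution: 6 h cultures diluted to ~10^5 CFU/mL in medium; compounds 2-fold serially diluted in water, mixed 1:3 with bacterial suspension. Incubated 24 h, 37 °C; OD600 read. MIC = concentration with OD similar to medium-only control. Triplicate wells, experiments repeated at least twice.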

[16] = test system: Escherichia coli; test: Induction of biofilm disruption in Escherichia coli assessed as mature biofilm thickness at 32 ug/ml after 24 hrs by SYTO 9 dye based confocal laser-scanning microscopy (reference value: 14 to 18 um); format: functional; summary of the method: as §5
[17] = test system: Escherichia coli; test: Induction of membrane permeabilization in Escherichia coli at 32 ug/ml after 0 to 20 mins by propidium iodide dye based assay; format: functional; summary of the method: as §6
[18] = Toxicity in HEK293 cells assessed as induction of cell death at 32 ug/ml incubated for 24 hrs by calcein AM and propidium iodide dye based fluorescence microscopy; conditions: human, hek293, 24 h; summary of the method: as §4
[19] = test system: Staphylococcus aureus; test: Induction of biofilm disruption in Staphylococcus aureus after 24 hrs by confocal laser-scanning microscopy; format: functional; summary of the method: as §5
[20] = test system: Staphylococcus aureus; test: Induction of membrane depolarization in Staphylococcus aureus at 32 ug/ml after 0 to 20 mins by […] dye based assay; format: functional
Summary of the method: (§8)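 Membrane-potential dye DiSC3(5) taken up by S. aureus or E. coli; depolarization followed as rise in dye fluorescence after adding compounds at 32 µg/mL.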

[21] = test system: Escherichia coli; test: Antibacterial activity against Escherichia coli incubated for 24 hrs; format: functional; summary of the method: as §7
[22] = test system: Escherichia coli; test: Induction of membrane depolarization in Escherichia coli at 32 ug/ml after 0 to 20 mins by […] dye based assay; format: functional; summary of the method: as §8
[23] = Selectivity index, ratio of HC50 for induction of hemolysis in human RBC to MIC for Escherichia coli
[24] = test system: Staphylococcus aureus; test: as §2, with “dose by FEI field emission scanning electron microscopy” for “dose”; format: functional, organism-based; summary of the method: as §3
[25] = Toxicity in HEK293 cells assessed as induction of cell death at 64 ug/ml incubated for 24 hrs by calcein AM and propidium iodide dye based fluorescence microscopy; conditions: human, hek293, 24 h; summary of the method: as §4

CCCCCCNC(=O)C[N+](C)(C)CCCCCCCCCCCC[N+](C)(C)CC(=O)NCCCCCC.[Br-].[Br-]
FC [1]: 9.2 | Activity [2]: >99.999% | HC50 at 1 h [3]: 805 µg/mL | Activity [4]: Active | LD50 [5]: > 200 mg/kg | Activity [6]: Non-Toxic | Activity [7]: 5.3 log10CFU/g | MIC [8]: 2 µg/mL | Activity [9]: Non-Toxic | Activity [10]: 2 - 3 um | Activity [11]: Non-Toxic | Activity [12]: Active | FC [13]: 7.1 | Selectivity Index [14]: 805 | MIC [15]: 1 µg/mL | Activity [16]: 2 - 3 um | Activity [17]: Active | Activity [18]: Non-Toxic | MBEC [19]: 31.2 to 62.5 µg/mL | Activity [20]: Active | MIC [21]: 2 µg/mL | Activity [22]: Active | Selectivity Index [23]: 402 | Activity [24]: Active | Activity [25]: Non-Toxic
